From ChEMBL document CHEMBL4130549, “Synthesis and bioactivities study of new antibacterial peptide mimics: The dialkyl cationic amphiphiles” (Eur J Med Chem, 2018)
Activity calls are given as the source filed them. No cut-off for these calls is given here.

How the values were obtained:
Staphylococcus aureus [1] = test: Antibacterial activity against Staphylococcus aureus ATCC 29213 after 16 to 20 hrs by broth microdilution method; type: functional
Outline: (§1)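 CLSI broth microdilution in cation-adjusted Mueller-Hinton broth. A 4-6 h culture was diluted to about 10⁶ CFU/mL and mixed 1:1 with twofold compound dilutions (256–0.5 µg/mL before mixing) prepared from aqueous stocks. Plates were incubated at 37 °C for 16-20 h. Each concentration was tested in duplicate, and the experiment was repeated at least twice.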

Enterococcus faecalis = test: Antibacterial activity against Enterococcus faecalis after 16 to 20 hrs by broth microdilution method; type: functional
Outline: (§2)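 Broth microdilution per CLSI in cation-adjusted Mueller-Hinton broth; 4-6 h cultures (~10⁸ CFU/mL) diluted to ~10⁶ CFU/mL and mixed 1:1 with twofold dilutions of water-dissolved compound (256 to 0.5 µg/mL). Incubated 16-20 h at 37 °C; MIC read visually. Each concentration run in duplicate, whole experiment repeated at least twice. MRSA, KPC and NDM-1 strains were clinical isolates.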

Escherichia coli [2] = test: Antibacterial activity against Escherichia coli ATCC 25922 after 16 to 20 hrs by broth microdilution method; type: functional; outline: as §2
Salmonella enterica = test: Antibacterial activity against Salmonella enterica after 16 to 20 hrs by broth microdilution method; type: functional; outline: as §2
Staphylococcus aureus [3] = test: Antibacterial activity against methicillin-resistant Staphylococcus aureus after 16 to 20 hrs by broth microdilution method; type: functional; outline: as §1
Klebsiella pneumoniae [4] = test: Antibacterial activity against carbapenemase-producing Klebsiella pneumoniae after 16 to 20 hrs by broth microdilution method; type: functional; outline: as §2
Enterobacteriaceae [5] = test: Antibacterial activity against NDM-1-producing Enterobacteriaceae after 16 to 20 hrs by broth microdilution method; type: functional; outline: as §2
[6] = Hemolytic activity in sheep RBC after 1 hr; type: ADME, cell-based, Ovis aries, Erythrocyte; conditions: sheep red blood cells (erythrocytes)
Outline: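 Sheep RBCs suspended at 5% in PBS; 150 µL added to 50 µL compound dilutions (5120 to 10 µg/mL series). Incubated 1 h at 37 °C, then centrifuged; supernatant absorbance read at 540 nm. Lysis (%) = (A−A0)/(Atotal−A0)×100, with untreated 5% RBC as A0 and 0.1% Triton X-100 as total.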

Staphylococcus aureus [7] = test: Antibacterial activity against methicillin-resistant Staphylococcus aureus isolate M1 after 16 to 20 hrs by broth microdilution method; type: functional; outline: as §1
Staphylococcus aureus [8] = test: Antibacterial activity against methicillin-resistant Staphylococcus aureus isolate M2 after 16 to 20 hrs by broth microdilution method; type: functional; outline: as §1
Staphylococcus aureus [9] = test: Antibacterial activity against methicillin-resistant Staphylococcus aureus isolate M3 after 16 to 20 hrs by broth microdilution method; type: functional; outline: as §1
Staphylococcus aureus [10] = test: Antibacterial activity against methicillin-resistant Staphylococcus aureus isolate M4 after 16 to 20 hrs by broth microdilution method; type: functional; outline: as §1
Staphylococcus aureus [11] = test: Antibacterial activity against methicillin-resistant Staphylococcus aureus isolate M5 after 16 to 20 hrs by broth microdilution method; type: functional; outline: as §1
Staphylococcus aureus [12] = test: Antibacterial activity against methicillin-resistant Staphylococcus aureus isolate M6 after 16 to 20 hrs by broth microdilution method; type: functional; outline: as §1
Staphylococcus aureus [13] = test: Antibacterial activity against methicillin-resistant Staphylococcus aureus isolate M7 after 16 to 20 hrs by broth microdilution method; type: functional; outline: as §1
Staphylococcus aureus [14] = test: Antibacterial activity against methicillin-resistant Staphylococcus aureus isolate M8 after 16 to 20 hrs by broth microdilution method; type: functional; outline: as §1
Staphylococcus aureus [15] = test: Antibacterial activity against methicillin-resistant Staphylococcus aureus isolate M9 after 16 to 20 hrs by broth microdilution method; type: functional; outline: as §1
Staphylococcus aureus [16] = test: Antibacterial activity against methicillin-resistant Staphylococcus aureus isolate M10 after 16 to 20 hrs by broth microdilution method; type: functional; outline: as §1
Klebsiella pneumoniae [17] = test: Antibacterial activity against carbapenemase-producing Klebsiella pneumoniae isolate K1 after 16 to 20 hrs by broth microdilution method; type: functional; outline: as §2
Klebsiella pneumoniae [18] = test: Antibacterial activity against carbapenemase-producing Klebsiella pneumoniae isolate K2 after 16 to 20 hrs by broth microdilution method; type: functional; outline: as §2
Klebsiella pneumoniae [19] = test: Antibacterial activity against carbapenemase-producing Klebsiella pneumoniae isolate K3 after 16 to 20 hrs by broth microdilution method; type: functional; outline: as §2
Klebsiella pneumoniae [20] = test: Antibacterial activity against carbapenemase-producing Klebsiella pneumoniae isolate K4 after 16 to 20 hrs by broth microdilution method; type: functional; outline: as §2
Klebsiella pneumoniae [21] = test: Antibacterial activity against carbapenemase-producing Klebsiella pneumoniae isolate K5 after 16 to 20 hrs by broth microdilution method; type: functional; outline: as §2
Klebsiella pneumoniae [22] = test: Antibacterial activity against carbapenemase-producing Klebsiella pneumoniae isolate K6 after 16 to 20 hrs by broth microdilution method; type: functional; outline: as §2
Klebsiella pneumoniae [23] = test: Antibacterial activity against carbapenemase-producing Klebsiella pneumoniae isolate K7 after 16 to 20 hrs by broth microdilution method; type: functional; outline: as §2
Klebsiella pneumoniae [24] = test: Antibacterial activity against carbapenemase-producing Klebsiella pneumoniae isolate K8 after 16 to 20 hrs by broth microdilution method; type: functional; outline: as §2
Klebsiella pneumoniae [25] = test: Antibacterial activity against carbapenemase-producing Klebsiella pneumoniae isolate K9 after 16 to 20 hrs by broth microdilution method; type: functional; outline: as §2
Klebsiella pneumoniae [26] = test: Antibacterial activity against carbapenemase-producing Klebsiella pneumoniae isolate K10 after 16 to 20 hrs by broth microdilution method; type: functional; outline: as §2
Enterobacteriaceae [27] = test: Antibacterial activity against NDM-1-producing Enterobacteriaceae isolate N1 after 16 to 20 hrs by broth microdilution method; type: functional; outline: as §2
Enterobacteriaceae [28] = test: Antibacterial activity against NDM-1-producing Enterobacteriaceae isolate N2 after 16 to 20 hrs by broth microdilution method; type: functional; outline: as §2
Enterobacteriaceae [29] = test: Antibacterial activity against NDM-1-producing Enterobacteriaceae isolate N3 after 16 to 20 hrs by broth microdilution method; type: functional; outline: as §2
Enterobacteriaceae [30] = test: Antibacterial activity against NDM-1-producing Enterobacteriaceae isolate N4 after 16 to 20 hrs by broth microdilution method; type: functional; outline: as §2
Enterobacteriaceae [31] = test: Antibacterial activity against NDM-1-producing Enterobacteriaceae isolate N5 after 16 to 20 hrs by broth microdilution method; type: functional; outline: as §2
Enterobacteriaceae [32] = test: Antibacterial activity against NDM-1-producing Enterobacteriaceae isolate N6 after 16 to 20 hrs by broth microdilution method; type: functional; outline: as §2
Enterobacteriaceae [33] = test: Antibacterial activity against NDM-1-producing Enterobacteriaceae isolate N7 after 16 to 20 hrs by broth microdilution method; type: functional; outline: as §2
Enterobacteriaceae [34] = test: Antibacterial activity against NDM-1-producing Enterobacteriaceae isolate N8 after 16 to 20 hrs by broth microdilution method; type: functional; outline: as §2
Enterobacteriaceae [35] = test: Antibacterial activity against NDM-1-producing Enterobacteriaceae isolate N9 after 16 to 20 hrs by broth microdilution method; type: functional; outline: as §2
Enterobacteriaceae [36] = test: Antibacterial activity against NDM-1-producing Enterobacteriaceae isolate N10 after 16 to 20 hrs by broth microdilution method; type: functional; outline: as §2
Staphylococcus aureus [37] = test: Induction of cytoplasmic membrane depolarization in Staphylococcus aureus ATCC 29213 at 20 ug/ml measured every 2 mins for 12 mins by diSC35 staining based fluorescence assay; type: functional, organism-based
Outline: (§3)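 Mid-log cells (4–6 h) pelleted, washed and resuspended (~10^8 CFU/mL) in PBS for S. aureus, or in 5 mM HEPES, 5 mM glucose and 100 mM KCl (1:1:1) for E. coli. Preloaded with diSC35 (10 µM, 50 µL), 30 min for S. aureus and 40 min plus EDTA (200 µM, 50 µL) for E. coli. Baseline read 8 min (ex 622/em 670 nm), then compound added to 20 µg/mL final and read every 2 min for 12 min. Water control.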

Escherichia coli [38] = test: Induction of cytoplasmic membrane depolarization in Escherichia coli ATCC 25922 at 20 ug/ml measured every 2 mins for 12 mins by diSC35 staining based fluorescence assay; type: functional, organism-based; outline: as §3
Staphylococcus aureus [39] = test: Induction of inner membrane permeabilization in Staphylococcus aureus ATCC 29213 at 20 ug/ml measured every 2 mins for 12 mins by propidium iodide staining based fluorescence assay; type: functional, organism-based
Outline: (§4)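 Mid-log cells (~10^8 CFU/mL) pre-incubated with propidium iodide (10 µM, 50 µL), 30 min for S. aureus and 40 min for E. coli. Fluorescence (ex 535/em 617 nm) read for 8 min, then compound added to 20 µg/mL final and monitored every 2 min for 12 min. Water-treated control.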

Escherichia coli [40] = test: Induction of inner membrane permeabilization in Escherichia coli ATCC 25922 at 20 ug/ml measured every 2 mins for 12 mins by propidium iodide staining based fluorescence assay; type: functional, organism-based; outline: as §4
Escherichia coli [41] = test: Induction of outer membrane permeabilization in Escherichia coli ATCC 25922 at 20 ug/ml measured every 2 mins for 12 mins by NPN staining based fluorescence assay; type: functional, organism-based
Outline: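 Mid-log E. coli (~10^8 CFU/mL) in black plates pre-incubated about 40 min with NPN (10 µM, 50 µL). Baseline read 8 min (ex 350/em 420 nm), then compound added to 20 µg/mL final and fluorescence followed every 2 min for 12 min. Water-treated control.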

Q: With `CCCCCCCCCCCN(CCCCCCCCCCC)C(=O)[C@@H](N)CCCCN.Cl.Cl` as the molecule, how does the MIC (Staphylococcus aureus [1]) read?
A: 4 µg/mL

Q: And the MIC (Enterococcus faecalis)?
A: 2 µg/mL

Q: And the MIC (Escherichia coli [2])?
A: 16 µg/mL

Q: What about the MIC (Salmonella enterica) of the same molecule?
A: 8 µg/mL

Q: And the MIC (Staphylococcus aureus [3])?
A: 4 µg/mL

Q: And the MIC (Klebsiella pneumoniae [4])?
A: 8 µg/mL

Q: What about the MIC (Enterobacteriaceae [5]) of the same molecule?
A: 32 µg/mL

Q: And the HC50 at 1 h [6]?
A: 89 µg/mL

Q: And the MIC (Staphylococcus aureus [7])?
A: 2 µg/mL

Q: And the MIC (Staphylococcus aureus [8])?
A: 1 µg/mL

Q: What about the MIC (Staphylococcus aureus [9]) of the same molecule?
A: 2 µg/mL

Q: What about the MIC (Staphylococcus aureus [10]) of the same molecule?
A: 2 µg/mL

Q: And the MIC (Staphylococcus aureus [11])?
A: 4 µg/mL

Q: And the MIC (Staphylococcus aureus [12])?
A: 4 µg/mL

Q: What about the MIC (Staphylococcus aureus [13]) of the same molecule?
A: 4 µg/mL

Q: And the MIC (Staphylococcus aureus [14])?
A: 4 µg/mL

Q: What about the MIC (Staphylococcus aureus [15]) of the same molecule?
A: 4 µg/mL

Q: And the MIC (Staphylococcus aureus [16])?
A: 4 µg/mL

Q: What about the MIC (Klebsiella pneumoniae [17]) of the same molecule?
A: 32 µg/mL

Q: What about the MIC (Klebsiella pneumoniae [18]) of the same molecule?
A: 16 µg/mL

Q: What about the MIC (Klebsiella pneumoniae [19]) of the same molecule?
A: 16 µg/mL

Q: What about the MIC (Klebsiella pneumoniae [20]) of the same molecule?
A: 8 µg/mL

Q: And the MIC (Klebsiella pneumoniae [21])?
A: 32 µg/mL

Q: What about the MIC (Klebsiella pneumoniae [22]) of the same molecule?
A: 32 µg/mL

Q: What about the MIC (Klebsiella pneumoniae [23]) of the same molecule?
A: 32 µg/mL

Q: What about the MIC (Klebsiella pneumoniae [24]) of the same molecule?
A: 8 µg/mL

Q: What about the MIC (Klebsiella pneumoniae [25]) of the same molecule?
A: 32 µg/mL

Q: What about the MIC (Klebsiella pneumoniae [26]) of the same molecule?
A: 32 µg/mL

Q: What about the MIC (Enterobacteriaceae [27]) of the same molecule?
A: 32 µg/mL

Q: And the MIC (Enterobacteriaceae [28])?
A: 32 µg/mL

Q: What about the MIC (Enterobacteriaceae [29]) of the same molecule?
A: 32 µg/mL

Q: And the MIC (Enterobacteriaceae [30])?
A: 32 µg/mL

Q: And the MIC (Enterobacteriaceae [31])?
A: 32 µg/mL

Q: What about the MIC (Enterobacteriaceae [32]) of the same molecule?
A: 32 µg/mL

Q: What about the MIC (Enterobacteriaceae [33]) of the same molecule?
A: 16 µg/mL

Q: And the MIC (Enterobacteriaceae [34])?
A: 16 µg/mL

Q: And the MIC (Enterobacteriaceae [35])?
A: 32 µg/mL

Q: What about the MIC (Enterobacteriaceae [36]) of the same molecule?
A: 32 µg/mL

Q: And the Activity (Staphylococcus aureus [37])?
A: Active

Q: And the Activity (Escherichia coli [38])?
A: Active

Q: What about the Activity (Staphylococcus aureus [39]) of the same molecule?
A: Active

Q: And the Activity (Escherichia coli [40])?
A: Active

Q: What about the Activity (Escherichia coli [41]) of the same molecule?
A: Active
